Test results reported in PMC10132129 (RSC Advances, 2023).
Where a name gives a salt, the structure may show the parent alone. Marks after values point to notes of the source that are not given here. Blank lines part the entries; values can stand above or below the compound they belong to.

How the values were obtained:
[1] = ABTS^+· radical scavenging assay; assay type: biochemical; details: read-out: IC50 against ABTS^+· free radical
Summary of the method: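 Radical-scavenging assay: test compound at 25–100 μg mL−1 mixed with ABTS+· solution and incubated 37 °C, 6 min. Absorbance read at 750 nm against blank. Ascorbic acid was the standard. Triplicate runs; IC50 reported.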

[2] = test system: streptozotocin-induced diabetic male rats; test: Copulatory; assay type: in vivo, albino rats; details: 5 mg kg^−1 b.w; day 63
Summary of the method: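 STZ-diabetic males dosed orally for 9 weeks; tested on day 63. Females were ovariectomized and primed sc with 3-benzoyloxy-17b-estrol 48 h before and progesterone 500 μg 4 h before testing. Males adapted 10 min under dim red light, then paired 1:1. Mount, intromission and ejaculation latencies/frequencies and post-ejaculatory interval recorded; n = 6.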

human PDE5A = human PDE5A (Homo sapiens, UniProt O76074); test: In vitro PDE5 inhibitory activity; assay type: biochemical; details: read-out: % Inhibition of PDE5
[3] = test system: streptozotocin-induced diabetic male rats; test: Epididymal sperm characteristics; assay type: in vivo, albino rats; details: 5 mg kg^−1 b.w, 9 weeks
Summary of the method: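 After 9 weeks' oral dosing of STZ-diabetic rats, cauda epididymal semen was diluted with normal saline in a red-cell pipette (0.5 to 101 mark). Count in Neubauer chamber at ×40, expressed as million cells per mL. Viability by eosin–nigrosin mixed 1:1 for 5 min, ~200 cells scored; unstained cells counted as live. Smears air-dried for morphology; n = 6.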

[4] = test system: streptozotocin-induced diabetic male rats; test: Body weight and relative reproductive organ weight in diabetic rats; assay type: in vivo, albino rats; details: 5 mg kg^−1 b.w
Summary of the method: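 Male albino rats (190–200 g), fasted overnight, given STZ 55 mg kg−1 ip with 5% glucose to drink; FPG >250 mg dL−1 at 72 h defined diabetes. Body weight recorded weeks 0, 5, 9. Organs weighed post-mortem; relative weight = organ/body weight × 100.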

[5] = test system: streptozotocin-induced diabetic male rats; test: Histopathological examination of testes; assay type: in vivo, albino rats; details: 9 weeks
Summary of the method: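 Testes from 9-week-dosed diabetic rats fixed in 10% formalin, paraffin-embedded, cut at 5 μm and H&E-stained; examined at ×400. Tubule diameter and epithelial height measured on 20 near-circular seminiferous tubule cross-sections from three slides (lower, middle, upper testis). n = 6; mean ± SD.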

[6] = test system: streptozotocin-induced diabetic male rats; test: Serum biochemical estimation in diabetic rats; assay type: in vivo, albino rats; details: for Fasting plasma glucose / Fasting plasma glucose % reduced / Serum insulin / Serum insulin % increased: 5 mg kg^−1 b.w
Summary of the method: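 STZ-diabetic male rats (55 mg kg−1 ip; FPG >250 mg dL−1) dosed orally 9 weeks in 0.5% Na-CMC; n = 6. Fasting retro-orbital blood taken under diethyl ether at weeks 0, 5, 9; serum spun 3500 rpm, 15 min. FPG by glucometer; ALT, AST, ALP, creatinine by commercial kits. Mean ± SD; one-way ANOVA with Tukey test.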

[7] = test system: streptozotocin-induced diabetic male rats; test: Mating test; assay type: in vivo, albino rats; details: 5 mg kg^−1 b.w
Summary of the method: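 In week 8, each treated diabetic male was housed 5 days with two virgin females. Daily vaginal smears checked for sperm. Sperm-positive females were kept 10 days, then euthanised (diethyl ether overdose) to count fetuses and corpora lutea. Mating success = females mated / females paired; male fertility = fetuses / corpora lutea.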

[8] = 9 weeks treatment, vs diabetic control

IC50 [1]: 169 ± 12.9 µM
Structure (SMILES): O=C1O[C@H]([C@@H](O)CO)C(O)=C1O [ascorbic acid]

inhibition at 2.5 µg/mL (human PDE5A): 48.1 ± 1.48%
inhibition at 5 µg/mL (human PDE5A): 67.8 ± 1.21%
inhibition at 7.5 µg/mL (human PDE5A): 84.1 ± 0.86%
inhibition at 10 µg/mL (human PDE5A): 97.3 ± 1.64%
Structure (SMILES): CCCc1nn(C)c2c(=O)[nH]c(-c3cc(S(=O)(=O)N4CCN(C)CC4)ccc3OCC)nc12 [Sildenafil citrate]
Ejaculatory latency [2]: 948.83 ± 32.29^a sec
Intromission frequency [2]: 8.20 ± 0.55^by no.
Intromission latency [2]: 805.33 ± 23.84^bx sec
Mount frequency [2]: 578.50 ± 38.01^cy sec
Mount latency [2]: 539.67 ± 27.06^x sec
Post ejaculatory interval [2]: 1311.67 ± 95.19 s
Detached head from sperm [3]: 9.67 ± 2.73^z %
Sperm abnormalities [3]: 9.83 ± 0.75^ay %
Sperm count [3]: 56.69 ± 1.37 million cells per mL
Sperm count % reduced [3]: 24.24 ± 3.66%
Sperm motility [3]: 68.67 ± 3.14^by %
Sperm viability [3]: 68.17 ± 2.56^cz %
Body weight ([4]; 9 weeks): 179.50 ± 5.05 g
Body weight % changed ([4]; 9 weeks): −10.32 ± 3.18%
Body weight ([4]; 0 week): 200.33 ± 6.68 g
Body weight ([4]; 5 weeks): 170.83 ± 6.79 g
Body weight % changed ([4]; 5 weeks): −14.69 ± 3.27%
Height of seminiferous epithelium ([5]; 5 mg kg^−1 b.w): 70.60 ± 3.10^z μm
Mean seminiferous tubule diameter ([5]; 5 mg kg^−1 b.w): 217.00 ± 15.14^y μm
Mean Johnson's score ([5]; 5 mg kg^−1 b.w, range 1–10): 9.30 ± 0.48^z
Testicular histology (H&E) ([5]; oral treatment): marked development in the testicular structure
Fasting plasma glucose ([6]; 9 weeks): 190.67 ± 5.79 mg/dL
Fasting plasma glucose % reduced ([6]; 9 weeks): 45.28 ± 2.37%
Serum insulin ([6]; 9 weeks): 6.82 ± 0.14 mIU L^−1
Serum insulin % increased ([6]; 9 weeks): 99.58 ± 9.18%
Fasting plasma glucose ([6]; 0 week): 348.67 ± 6.80^c mg dL^−1
Serum insulin ([6]; 0 week): 3.43 ± 021^c mIU L^−1
Fasting plasma glucose ([6]; 5 weeks): 219.17 ± 5.38 mg/dL
Fasting plasma glucose % reduced ([6]; 5 weeks): 37.12 ± 2.15%
Serum insulin ([6]; 5 weeks): 6.00 ± 0.29 mIU L^−1
Serum insulin % increased ([6]; 5 weeks): 75.37 ± 3.54%
Creatinine (Cr) level [6, 8]: remarkable reduction
Total bilirubin (TBIL) level [6, 8]: remarkable reduction
Total protein (TP) level [6, 8]: significant recovery
Urea (U) level [6, 8]: remarkable reduction
Male fertility [7]: 83.85 ± 3.98^z %
Mating success [7]: 83.34%
No. of corpora lutea/rat [7]: 12.40 ± 0.52
No. of fetuses/rat [7]: 10.40 ± 0.70^z
No. of females mated ([7]; of 12 females paired): 10
No. of females pregnant ([7]; of 12 females paired): 10
